Consider two molecules from paper PMC2774623 (Biochemistry, 2008).

This experiment deals with CK2α catalytic subunit. Nature of the experiment: SPR. As to conditions: for kd (s^−1) × 10^−3: SPR BIAcoreX, CK2α coupled to CM5 chip, 25 °C, HBS pH 7.4, Langmuir 1:1 model; for association constant ka (as printed in text): SPR, binding to CK2α, unit not given. Type of experiment: binding, human. The procedure, abridged: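 Recombinant human CK2α, expressed in E. coli, amine-coupled to a CM5 chip (1600 RU). Mouse NBD1 analyte, wild type or ΔF508, at 15 μM, flowed at 10 μL/min, 25 °C, in HBS (10 mM Hepes pH 7.4, 150 mM NaCl, 3 mM EDTA, 0.005% P20). Blank-surface response subtracted; rate constants fitted to a 1:1 binding model.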

B1: NBD1 ΔF508: purified ΔF508 mutated recombinant murine NBD1 of CFTR (spanning sequence 389−673) (protein)
chain: TTGIIMENVTAFWEEGFGELLEKVQQSNGDRKHSSDENNVSFSHLCLVGNPVLKNINLNIEKGEMLAITGSTGSGKTSLLMLILGELEASEGIIKHSGRVSFCSQFSWIMPGTIKENIIGVSYDEYRYKSVVKACQLQQDITKFAEQDNTVLGEGGVTLSGGQRARISLARAVYKDADLYLLDSPFGYLDVFTEEQVFESCVCKLMANKTRILVTSKMEHLRKADKILILHQGSSYFYGTFSELQSLRPDFSSKLMGYDTFDQFTEERRSSILTETLRRFSVDD
Consider B1, for which the “kd (s^−1) × 10^−3” value is recorded as 0.0877 s^−1 × 10^−3 and the “association constant ka (as printed in text)” value is recorded as 0.96 × 10^3.

B2: NBD1 wt: purified wild-type recombinant murine NBD1 of CFTR (spanning sequence 389−673) (protein)
chain: TTGIIMENVTAFWEEGFGELLEKVQQSNGDRKHSSDENNVSFSHLCLVGNPVLKNINLNIEKGEMLAITGSTGSGKTSLLMLILGELEASEGIIKHSGRVSFCSQFSWIMPGTIKENIIFGVSYDEYRYKSVVKACQLQQDITKFAEQDNTVLGEGGVTLSGGQRARISLARAVYKDADLYLLDSPFGYLDVFTEEQVFESCVCKLMANKTRILVTSKMEHLRKADKILILHQGSSYFYGTFSELQSLRPDFSSKLMGYDTFDQFTEERRSSILTETLRRFSVDD
As for B2, the “kd (s^−1) × 10^−3” value stood at 0.335 s^−1 × 10^−3 and the “association constant ka (as printed in text)” value is listed as 0.135 × 10^3.
